Test results as given in ChEMBL document CHEMBL5058577, “EUbOPEN Chemogenomics Library 2 (Multiplex)” (2022).

Tested on: U2OS
Test: Multiplex assay against U2OS
Format: toxicity, cell-based
Settings: human
How it was run: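 Live cells were stained at seeding with Hoechst33342, BioTracker Green Microtubule Cytoskeleton Dye, MitoTracker Red and Annexin V Alexa Fluor 680. Following compound addition, they were imaged on a CQ1 microscope at 37°C and 5% CO2 and gated by CellPathfinder machine learning into Hoechst high-intensity objects or normal cells, with normal cells split into healthy, pyknosed or fragmented nuclei and pyknosed cells into mitotic or apoptotic. Tubulin, mitochondrial-mass and membrane-permeability phenotypes are per cents of healthy-nucleus cells.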

[1] = 12 h, 1 µM, compound concentration 1 uM, replicate 1
[2] = 12 h, 1 µM, compound concentration 1 uM, replicate 2
[3] = 12 h, 10 µM, compound concentration 10 uM, replicate 1
[4] = 12 h, 10 µM, compound concentration 10 uM, replicate 2
[5] = 24 h, 1 µM, compound concentration 1 uM, replicate 1
[6] = 24 h, 1 µM, compound concentration 1 uM, replicate 2
[7] = 24 h, 10 µM, compound concentration 10 uM, replicate 1
[8] = 24 h, 10 µM, compound concentration 10 uM, replicate 2
[9] = 48 h, 1 µM, compound concentration 1 uM, replicate 1
[10] = 48 h, 1 µM, compound concentration 1 uM, replicate 2
[11] = 48 h, 10 µM, compound concentration 10 uM, replicate 1
[12] = 48 h, 10 µM, compound concentration 10 uM, replicate 2

CC(/C=C1\SC(=S)N(CCCC(=O)Nc2ccc(C(=O)O)c(O)c2)C1=O)=C\c1ccccc1
Population Apoptotic (%) [1]: 94%
Population Fragmented Nuclei (%) [1]: 26%
Population Healthy Nuclei (%) [1]: 64%
Population Hoechst High Intensity Objects (%) [1]: 3%
Population Membrane Permeable-Phenotype (%) [1]: 4%
Population Mitochondria Different-Phenotype (%) [1]: 1%
Population Mitotic Cells (%) [1]: 5%
Population Normal (%) [1]: 96%
Population Pyknosed Nuclei (%) [1]: 8%
Population Tubulin-Different-Phenotype (%) [1]: 3%
Total Cell Count [1]: 205
Population Apoptotic (%) [2]: 100%
Population Fragmented Nuclei (%) [2]: 12%
Population Healthy Nuclei (%) [2]: 80%
Population Hoechst High Intensity Objects (%) [2]: 4%
Population Membrane Permeable-Phenotype (%) [2]: 3%
Population Mitochondria Different-Phenotype (%) [2]: 2%
Population Mitotic Cells (%) [2]: 0%
Population Normal (%) [2]: 95%
Population Pyknosed Nuclei (%) [2]: 7%
Population Tubulin-Different-Phenotype (%) [2]: 0%
Total Cell Count [2]: 133
Population Apoptotic (%) [3]: 91%
Population Fragmented Nuclei (%) [3]: 28%
Population Healthy Nuclei (%) [3]: 61%
Population Hoechst High Intensity Objects (%) [3]: 3%
Population Membrane Permeable-Phenotype (%) [3]: 12%
Population Mitochondria Different-Phenotype (%) [3]: 2%
Population Mitotic Cells (%) [3]: 8%
Population Normal (%) [3]: 96%
Population Pyknosed Nuclei (%) [3]: 9%
Population Tubulin-Different-Phenotype (%) [3]: 4%
Total Cell Count [3]: 241
Population Apoptotic (%) [4]: 72%
Population Fragmented Nuclei (%) [4]: 16%
Population Healthy Nuclei (%) [4]: 72%
Population Hoechst High Intensity Objects (%) [4]: 0%
Population Membrane Permeable-Phenotype (%) [4]: 4%
Population Mitochondria Different-Phenotype (%) [4]: 1%
Population Mitotic Cells (%) [4]: 27%
Population Normal (%) [4]: 100%
Population Pyknosed Nuclei (%) [4]: 10%
Population Tubulin-Different-Phenotype (%) [4]: 5%
Total Cell Count [4]: 101
Population Apoptotic (%) [5]: 83%
Population Fragmented Nuclei (%) [5]: 25%
Population Healthy Nuclei (%) [5]: 64%
Population Hoechst High Intensity Objects (%) [5]: 3%
Population Membrane Permeable-Phenotype (%) [5]: 4%
Population Mitochondria Different-Phenotype (%) [5]: 1%
Population Mitotic Cells (%) [5]: 16%
Population Normal (%) [5]: 96%
Population Pyknosed Nuclei (%) [5]: 10%
Population Tubulin-Different-Phenotype (%) [5]: 1%
Total Cell Count [5]: 247
Population Apoptotic (%) [6]: 94%
Population Fragmented Nuclei (%) [6]: 9%
Population Healthy Nuclei (%) [6]: 79%
Population Hoechst High Intensity Objects (%) [6]: 1%
Population Membrane Permeable-Phenotype (%) [6]: 10%
Population Mitotic Cells (%) [6]: 5%
Population Normal (%) [6]: 98%
Total Cell Count [6]: 177
Population Apoptotic (%) [7]: 88%
Population Fragmented Nuclei (%) [7]: 26%
Population Healthy Nuclei (%) [7]: 64%
Population Hoechst High Intensity Objects (%) [7]: 2%
Population Membrane Permeable-Phenotype (%) [7]: 7%
Population Mitochondria Different-Phenotype (%) [7]: 3%
Population Mitotic Cells (%) [7]: 11%
Population Normal (%) [7]: 97%
Population Pyknosed Nuclei (%) [7]: 8%
Population Tubulin-Different-Phenotype (%) [7]: 3%
Total Cell Count [7]: 298
Population Apoptotic (%) [8]: 53%
Population Fragmented Nuclei (%) [8]: 16%
Population Healthy Nuclei (%) [8]: 72%
Population Hoechst High Intensity Objects (%) [8]: 0%
Population Mitochondria Different-Phenotype (%) [8]: 6%
Population Mitotic Cells (%) [8]: 46%
Population Normal (%) [8]: 100%
Population Pyknosed Nuclei (%) [8]: 11%
Population Tubulin-Different-Phenotype (%) [8]: 6%
Total Cell Count [8]: 111
Population Apoptotic (%) [9]: 93%
Population Fragmented Nuclei (%) [9]: 16%
Population Healthy Nuclei (%) [9]: 74%
Population Hoechst High Intensity Objects (%) [9]: 2%
Population Membrane Permeable-Phenotype (%) [9]: 5%
Population Mitochondria Different-Phenotype (%) [9]: 1%
Population Mitotic Cells (%) [9]: 6%
Population Normal (%) [9]: 97%
Population Pyknosed Nuclei (%) [9]: 8%
Population Tubulin-Different-Phenotype (%) [9]: 1%
Total Cell Count [9]: 368
Population Apoptotic (%) [10]: 78%
Population Fragmented Nuclei (%) [10]: 11%
Population Healthy Nuclei (%) [10]: 79%
Population Hoechst High Intensity Objects (%) [10]: 3%
Population Membrane Permeable-Phenotype (%) [10]: 4%
Population Mitochondria Different-Phenotype (%) [10]: 3%
Population Mitotic Cells (%) [10]: 21%
Population Normal (%) [10]: 96%
Population Pyknosed Nuclei (%) [10]: 9%
Population Tubulin-Different-Phenotype (%) [10]: 2%
Total Cell Count [10]: 253
Population Apoptotic (%) [11]: 97%
Population Fragmented Nuclei (%) [11]: 19%
Population Healthy Nuclei (%) [11]: 68%
Population Hoechst High Intensity Objects (%) [11]: 2%
Population Membrane Permeable-Phenotype (%) [11]: 6%
Population Mitochondria Different-Phenotype (%) [11]: 2%
Population Mitotic Cells (%) [11]: 2%
Population Normal (%) [11]: 97%
Population Pyknosed Nuclei (%) [11]: 12%
Population Tubulin-Different-Phenotype (%) [11]: 4%
Total Cell Count [11]: 396
Population Apoptotic (%) [12]: 82%
Population Fragmented Nuclei (%) [12]: 16%
Population Healthy Nuclei (%) [12]: 73%
Population Hoechst High Intensity Objects (%) [12]: 1%
Population Membrane Permeable-Phenotype (%) [12]: 4%
Population Mitochondria Different-Phenotype (%) [12]: 1%
Population Mitotic Cells (%) [12]: 17%
Population Normal (%) [12]: 98%
Population Pyknosed Nuclei (%) [12]: 10%
Population Tubulin-Different-Phenotype (%) [12]: 0%
Total Cell Count [12]: 170
